Experiments:
[1] = Pharmacokinetics of DTX in mice after oral administration; format: in vivo; settings: male, Kunming, mouse, plasma (systemic circulation), 20 mg/kg, oral 20 mg/kg DTX
Procedure, shortened: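 Male SPF Kunming mice (22–24 g) were randomised by weight and given a single oral dose of 20 mg/kg. Free drug was prepared as a sonicated water dispersion and the nanoparticle powder was vortexed in water. Five mice were sampled per time point (0.125–12 h) under Zoletil anaesthesia. Portal and systemic heparin plasma were collected, and liver and lung were rinsed, weighed and homogenised in water. Samples were acetonitrile-precipitated and assayed by LC-MS/MS, with parameters from non-compartmental analysis.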

[2] = cited from earlier work
[3] = two hours of incubation in an alkaline solution (0.005 N NaOH, pH roughly 11.7) ref 39; cited from earlier work

Question: Which Tmax [1] does the source give for `CC(=O)O[C@@]12CO[C@@H]1C[C@H](O)[C@@]1(C)C(=O)[C@H](O)C3=C(C)[C@@H](OC(=O)[C@H](O)[C@@H](NC(=O)OC(C)(C)C)c4ccccc4)C[C@@](O)([C@@H](OC(=O)c4ccccc4)[C@H]21)C3(C)C` [DTX, Docetaxel] here?
Answer: The Tmax was 30 min.

Question: What about the Oral bioavailability [2] of the same compound?
Answer: Its Oral bioavailability is 7.39%.

Question: And the Degradation [3]?
Answer: Its Degradation is “about 25%”.

From article PMC11339345 (International Journal of Nanomedicine, 2024)
